≈ marks a conversion by molar mass, not a printed value.
What was measured:
Assay type in all cases: functional
[1] = system: Mycobacterium tuberculosis; test: Antibacterial activity against multi drug resistant Mycobacterium tuberculosis 586/98 isolate
How it was run: (§1)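 MIC against clinical MTB isolates by the macrodilution broth method in Middlebrook broth enriched with 10% ADC. Values are in µg/mL.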

[2] = system: Mycobacterium tuberculosis; test: Antibacterial activity against multi drug resistant Mycobacterium tuberculosis 275/05 isolate; how it was run: as §1
[3] = system: Mycobacterium tuberculosis; test: Antibacterial activity against multi drug resistant Mycobacterium tuberculosis 43/05 isolate; how it was run: as §1
[4] = system: Mycobacterium tuberculosis; test: Antibacterial activity against multi drug resistant Mycobacterium tuberculosis 520/98 isolate; how it was run: as §1
[5] = system: Mycobacterium tuberculosis; test: Antibacterial activity against multi drug resistant Mycobacterium tuberculosis 134/02 isolate; how it was run: as §1
[6] = system: Mycobacterium tuberculosis; test: Antibacterial activity against multi drug resistant Mycobacterium tuberculosis 482/98 isolate; how it was run: as §1
[7] = system: Mycobacterium tuberculosis; test: Antibacterial activity against multi drug resistant Mycobacterium tuberculosis 296/04 isolate; how it was run: as §1
[8] = system: Mycobacterium tuberculosis; test: Antibacterial activity against multi drug resistant Mycobacterium tuberculosis 326/04 isolate; how it was run: as §1
[9] = system: Mycobacterium tuberculosis; test: Antibacterial activity against multi drug resistant Mycobacterium tuberculosis 149/03 isolate; how it was run: as §1
[10] = system: Mycobacterium tuberculosis; test: Antibacterial activity against multi drug resistant Mycobacterium tuberculosis 158/97 isolate; how it was run: as §1
[11] = system: Mycobacterium tuberculosis; test: Antibacterial activity against multi drug resistant Mycobacterium tuberculosis 421/96 isolate; how it was run: as §1

Structure (SMILES)	MIC [1] [µg/mL]	MIC [2] [µg/mL]	MIC [3] [µg/mL]	MIC [4] [µg/mL]	MIC [5] [µg/mL]	MIC [6] [µg/mL]	MIC [7] [µg/mL]	MIC [8] [µg/mL]	MIC [9] [µg/mL]	MIC [10] [µg/mL]	MIC [11] [µg/mL]
Cc1ccc(-c2cc(CN3CCSCC3)c(C)n2-c2ccc(F)cc2)cc1	0.5 (≈ 1.31 µM)	0.5 (≈ 1.31 µM)	0.5 (≈ 1.31 µM)	0.5 (≈ 1.31 µM)	0.5 (≈ 1.31 µM)	0.5 (≈ 1.31 µM)	0.5 (≈ 1.31 µM)	32 (≈ 84.1 µM)	0.5 (≈ 1.31 µM)	0.5 (≈ 1.31 µM)	0.5 (≈ 1.31 µM)
Cc1c(CN2CCSCC2)cc(-c2ccc(F)cc2)n1-c1ccccc1F	2 (≈ 5.2 µM)	2 (≈ 5.2 µM)	0.5 (≈ 1.3 µM)	2 (≈ 5.2 µM)	2 (≈ 5.2 µM)	2 (≈ 5.2 µM)	2 (≈ 5.2 µM)	> 32	2 (≈ 5.2 µM)	0.5 (≈ 1.3 µM)	2 (≈ 5.2 µM)
